Results: ChEMBL document CHEMBL2406954, “Improved flavodoxin inhibitors with potential therapeutic effects against Helicobacter pylori infection” (J Med Chem, 2013)
pKd: −log10 of the molar value. Converted amounts (≈) assume the structure as drawn. The source made the active and inactive calls. The calls are words filed in the database; no cut-off is given here.

Legend:
[1] = Cytotoxicity in human HeLa cells after 24 hrs by XTT assay; type: cell-based
Summary of the method: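 HeLa cells, 30,000 per well in DMEM with 10% fetal serum and penicillin/streptomycin. Compound added from DMSO to final 0.1, 0.25, 0.5, 1, 10, 25, 50, 75, 100 µM; DMSO-only controls. 24 h at 37 °C, then medium exchanged for phenol red-free medium, XTT-PMS added, 4 h at 37 °C, absorbance read at 450 and 500 nm. Two experiments, each in triplicate.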

[2] = Therapeutic index, ratio of MCC for human HeLa cells to MIC for Helicobacter pylori; type: cell-based; settings: read-out: TI
[3] = Binding affinity to Helicobacter pyroli flavodoxin expressed in Escherichia coli by isothermal titration calorimetry analysis; set-up: species or system Helicobacter pylori
Summary of the method: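 ITC at 25°C: degassed 20 µM protein titrated with ~500 µM inhibitor, both in 50 mM EPPS pH 9.0, 5% DMSO. Injection heats fitted to a 1:1 binding model for Kd.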

Helicobacter pylori [4] = test: Antibacterial activity against Helicobacter pylori after 28 hrs by microdilution method; type: functional
Helicobacter pylori [5] = test: Bactericidal activity against Helicobacter pylori at 2 times MIC; type: functional, organism-based

| Compound | MCC at 24 h [1] [µM] | selectivity ratio [2] | pKd [3] | MIC (Helicobacter pylori [4]) [µM] | Activity (Helicobacter pylori [5]) |
| --- | --- | --- | --- | --- | --- |
| COc1ccc(CCCSc2ccc([N+](=O)[O-])c3nonc23)cc1 | 1 |  |  |  |  |
| Brc1cccc2nsnc12 | 100 |  |  |  |  |
| NS(=O)(=O)c1ccc(SCCO)c2nonc12 | 100 |  |  |  |  |
| CN(C)c1ccc([N+](=O)[O-])c2nonc12 | 100 |  |  |  |  |
| O=[N+]([O-])/C=C/c1cc(Cl)cc(Cl)c1 | 2 | 0.8 | 6.17 | 2.4 (≈ 0.523 µg/mL) |  |
| COc1ccc(C(=O)OCCSc2ccc([N+](=O)[O-])c3nonc23)cc1 | 8 |  |  |  |  |
| CSc1ccc(C2Oc3ccccc3C=C2[N+](=O)[O-])cc1 (configuration not stated) | 1 |  |  |  |  |
| O=[N+]([O-])/C=C/c1cc(C(F)(F)F)cc(C(F)(F)F)c1 | 3.5 | 1.5 | 5.46 | 2.4 (≈ 0.684 µg/mL) |  |
| O=[N+]([O-])C1=Cc2cc(Cl)cc(Cl)c2OC1c1ccc(I)cc1 (configuration not stated) | 10 |  |  |  |  |
| O=[N+]([O-])/C=C/c1ccc(Br)cc1 | 8 | 15.1 | 5.39 | 0.53 (≈ 0.121 µg/mL) | Active |
| Cc1ccc(Sc2ccc([N+](=O)[O-])c3nonc23)cc1 | 1.3 |  |  |  |  |
| O=[N+]([O-])C1=Cc2cc(Cl)cc(Cl)c2OC1c1ccc(Br)cc1 (configuration not stated) |  |  | 4.60 |  |  |
| O=[N+]([O-])C1=Cc2c(ccc3ccccc23)OC1c1ccc(F)cc1 (configuration not stated) | 10 | 8.3 | 6.11 | 1.2 (≈ 0.386 µg/mL) | Active |
| O=[N+]([O-])/C=C/c1ccccc1I | 1 | 0.2 | 4.80 | 4.8 (≈ 1.32 µg/mL) |  |
| O=[N+]([O-])/C=C/c1ccc(F)cc1Br | 10 | 2.1 | 4.72 | 4.8 (≈ 1.18 µg/mL) |  |
| COC(=O)C1=C(c2ccccc2Cl)Oc2ccc([N+](=O)[O-])cc2C1 | 70 |  |  |  |  |
| O=C(Nc1ccccc1)OCCSc1ccc([N+](=O)[O-])c2nonc12 | 2.2 |  |  |  |  |
| COc1ccc(CSc2ccc([N+](=O)[O-])c3nonc23)cc1 | 1.7 |  |  |  |  |
| O=[N+]([O-])/C=C/c1ccc(I)cc1 | 10 | 9.4 | 5.18 | 1.06 (≈ 0.292 µg/mL) | Active |
| O=[N+]([O-])C1=Cc2cc(Cl)ccc2OC1c1ccc(F)cc1 (configuration not stated) | 6 |  |  |  |  |
| O=[N+]([O-])/C=C/c1cc(Cl)cc(Br)c1 | 2.7 |  | 5.00 |  |  |

| Compound | MCC at 24 h [1] [µM] | selectivity ratio [2] | pKd [3] | MIC (Helicobacter pylori [4]) [µM] | Activity (Helicobacter pylori [5]) |
| --- | --- | --- | --- | --- | --- |
| O=[N+]([O-])/C=C/c1ccccc1C(F)(F)F | 0.1 | 0.04 | 5.06 | 2.4 (≈ 0.521 µg/mL) |  |
| O=[N+]([O-])/C=C/c1cccc(C(F)(F)F)c1 | 40 | 8.4 | 5.10 | 4.75 (≈ 1.03 µg/mL) | Active |
| CCOC(=O)C1=Cc2cc(Cl)cc(Cl)c2OC1c1ccc(F)cc1 (configuration not stated) | 12 |  |  |  |  |
| O=C(Nc1ccc(Cl)cc1Cl)OCCSc1ccc([N+](=O)[O-])c2nonc12 | 1.7 |  |  |  |  |
| O=[N+]([O-])C1=Cc2cc(Cl)ccc2NC1c1ccc(F)cc1 (configuration not stated) |  |  | 4.48 |  |  |
| COc1ccc(Sc2ccc([N+](=O)[O-])c3nonc23)cc1 | 3 | 1.5 | 5.59 | 2 (≈ 0.607 µg/mL) | Active |
| O=[N+]([O-])C1=Cc2cc(Cl)cc(Cl)c2OC1c1ccc(F)cc1 (configuration not stated) | 6 |  |  |  |  |
| O=C(OCCSc1ccc([N+](=O)[O-])c2nonc12)c1ccc(Cl)cc1Cl | 4 |  |  |  |  |
| COc1ccc(C2(C)SCc3cc(C)c(C)cc3CS2)cc1 | 100 |  |  |  |  |
| O=[N+]([O-])/C=C/c1ccc(F)cc1 | 20 | 18.9 | 4.40 | 1.06 (≈ 0.177 µg/mL) | Active |
| O=[N+]([O-])/C=C/c1c(F)cc(Cl)cc1F | 20 | 37.7 | 5.13 | 0.53 (≈ 0.116 µg/mL) | Active |
| COc1cccc(/C=C(\C)[N+](=O)[O-])c1 | 0.7 | 0.3 | 5.26 | 2.4 (≈ 0.464 µg/mL) |  |
| COC(=O)/C=C/c1cc(C(F)(F)F)cc(C(F)(F)F)c1 | 100 |  |  |  |  |
| COc1ccc(CSc2ccc(N)c3nonc23)cc1 | 100 |  |  |  |  |
| O=[N+]([O-])/C=C/c1c(F)c(F)c(F)c(F)c1F | 0.01 | 0.001 | 5.00 | 8 (≈ 1.91 µg/mL) |  |
| O=C(O)/C=C/c1cc(C(F)(F)F)cc(C(F)(F)F)c1 | 100 |  |  |  |  |
| O=[N+]([O-])C1=Cc2cc(Cl)ccc2OC1c1ccc(Cl)cc1 (configuration not stated) | 6 |  |  |  |  |
| COc1ccc(CSc2ccc(S(N)(=O)=O)c3nonc23)cc1 | 12 |  |  |  |  |
| O=[N+]([O-])/C=C/c1cc(C(F)(F)F)ccc1F | 8 | 15.1 | 5.36 | 0.53 (≈ 0.125 µg/mL) |  |
| O=[N+]([O-])/C=C/c1ccc(Cl)c(C(F)(F)F)c1 | 5 | 4.7 | 5.55 | 1.06 (≈ 0.267 µg/mL) |  |
